Apaf-1 inh: inhibitors of human Apaf-1 apoptosome, primary screen, biochemical, DEVD-Rh110 fluorescence, uHTS. reconstituted apoptosome caspase-3 activity. Apoptotic protease-activating factor 1 (Homo sapiens), O14727. inhibition, % at 20 µM. actives 0.71% (n = 330,000); active means inhibition of at least 40% at 20 µM
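Assay system: Apoptosome proteins | Medium: pH 7.5 Hepes buffer with CHAPS, BSA, DTT | Also added: Cytochrome c and DEVD-Rh110 substrate | Times: 30 min plus 50 min, RT | Detection: Rhodamine 110 fluorescence at Ex 480/Em 540 nm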
SENP8 block-1: human SENP8 protease inhibitors, primary screen, biochemical, fluorescence, Nedd8 protein substrate, uHTS | recombinant SENP8 | inhibition, % at 20 µM | actives 0.64% (n = 360,000); in the data active means inhibition mostly above about 40%, no sharp cut-off; inactive means mostly below about 27%
Target sequence (Q96LD8 whole entry, looked up): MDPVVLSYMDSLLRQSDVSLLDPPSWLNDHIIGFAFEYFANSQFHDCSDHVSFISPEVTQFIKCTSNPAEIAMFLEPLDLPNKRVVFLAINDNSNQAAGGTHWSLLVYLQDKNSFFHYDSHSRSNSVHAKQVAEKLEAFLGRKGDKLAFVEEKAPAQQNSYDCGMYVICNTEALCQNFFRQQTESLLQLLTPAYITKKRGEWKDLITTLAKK
SENP8 block-2: SENP8 protease inhibitors, primary screen, biochemical, luminescence. Sentrin-specific protease 8 (Homo sapiens), Q96LD8. purified SENP8, Z-RLRGG-aminoluciferin cleavage. inhibition, % at 10 µM. actives 1.2% (n = 330,000). AID 2540, 2010; in the data active means inhibition above about 50%
SENP6 inh: SENP6 protease inhibitors, primary screen, biochemical, luminescence, uHTS. Recombinant SENP6 catalytic domain, aminoluciferin luminescence. inhibition, % at 10 µM. actives 1.8% (n = 330,000);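 active means inhibition above about 50% at the single tested dose, limit read from the data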
UBC13 polyUb: UBC13 polyubiquitin chain formation inhibitors, primary screen, biochemical, TR-FRET, uHTS | inhibition, % at 20 µM | actives 0.47% (n = 330,000) | AID 485273, 2010; in the data active means inhibition above about 45%, passing the limit was not always enough
Target sequence (P61088 whole entry, looked up): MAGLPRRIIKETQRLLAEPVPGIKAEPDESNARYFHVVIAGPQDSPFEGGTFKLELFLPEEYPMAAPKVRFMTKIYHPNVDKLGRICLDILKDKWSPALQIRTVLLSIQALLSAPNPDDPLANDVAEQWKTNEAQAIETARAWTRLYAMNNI
SENP7 inh: SENP7 protease inhibitors, primary screen, biochemical, luminescence, uHTS. recombinant SENP7, Z-RLRGG-aminoluciferin luminescence, 40 min. AID 434973, 2010. Sentrin-specific protease 7 (Homo sapiens), Q9BQF6. inhibition, % at 5 µM. actives 1.5% (n = 330,000);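 active means inhibition above about 50% at the single test dose, limit read from the data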
SENP8 confirm: SENP8 protease inhibitors, retest, confirmation, biochemical, luminescence, single concentration; actives 40% (n = 6,200); Recombinant SENP8, Z-RLRGG-aminoluciferin luminescence, 60 min; inhibition, % at 12.5 µM; AID 488912, 2010; shares compounds with SENP7 inh;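 active means mean inhibition across replicates above about 50%, limit read from the data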
SENP6 conf: SENP6 protease inhibitors, confirmation, biochemical, luminescence, single concentration | shares compounds with SENP7 inh | recombinant SENP6, Z-RLRGG-aminoluciferin luminescence | inhibition, % at 12.5 µM | actives 58% (n = 6,200) | AID 488915, 2010
SENP7 conf: SENP7 protease inhibitors, retest, confirmation, biochemical, luminescence, single concentration | shares compounds with SENP7 inh | recombinant SENP7, Z-RLRGG-aminoluciferin luminescence, 40 min | inhibition, % at 12.5 µM | actives 69% (n = 6,200) | AID 488917, 2010
Casp3 select: caspase-3 protease inhibitors, confirmation, selectivity assay for SENP inhibitor project, biochemical, single concentration; shares compounds with SENP7 inh; purified caspase-3, Z-DEVD-aminoluciferin luminescence, 60 min; inhibition, % at 12.5 µM; actives 60% (n = 6,200); AID 488918, 2010;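 active means mean inhibition above about 50%, limit read from the data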
Target sequence (P42574 28-227 limits assumed): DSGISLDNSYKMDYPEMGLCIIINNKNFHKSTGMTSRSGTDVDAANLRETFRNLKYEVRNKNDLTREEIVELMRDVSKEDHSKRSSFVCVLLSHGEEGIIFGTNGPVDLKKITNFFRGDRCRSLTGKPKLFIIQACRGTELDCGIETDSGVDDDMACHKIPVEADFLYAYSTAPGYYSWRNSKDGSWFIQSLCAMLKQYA
SENP luc ctr: counter-screen for SENP inhibitors: luminescence interference. shares compounds with SENP7 inh. Pre-incubated SENP8/Z-RLRGG-aminoluciferin, luciferase luminescence interference. inhibition, % at 12.5 µM. actives 39% (n = 6,200);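 active means mean inhibition above about 50% when retested at one dose, limit read from the data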
A number is an active result; – = inactive; · = no result shown. This is a sample that favours compounds with a hit; in the whole collection about 3% have one here.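 How the source made its calls, unless noted: active means mean inhibition above about 50% in the one-dose retest (limit read from the data); inactive means the rest.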

SMILES	Apaf-1 inh	SENP8 block-1	SENP8 block-2	SENP6 inh	UBC13 polyUb	SENP7 inh	SENP8 confirm	SENP6 conf	SENP7 conf	Casp3 select	SENP luc ctr
CCOC(=O)c1sc(=NC(=O)c2cccs2)n(C)c1C	–	–	–	–	–	55	–	–	–	–	–
CCOC(=O)c1cc(-c2ccc(C)o2)n[nH]1	–	–	–	–	–	–	·	·	·	·	·
Fc1cccc(-c2cc3nc4c(c(NCc5ccco5)n3n2)CCCC4)c1	–	–	69.8	85.1	–	–	–	–	–	–	–
Cc1cccc(/C(N)=N/OC(=O)c2ccc(F)cc2)c1	–	–	96.0	98.2	–	98.8	97.6	98.1	101.6	97.9	88.7
CC(=O)NCCN=C(C)c1sc2ccccc2c1O	–	–	–	–	–	–	·	·	·	·	·
O=C(Nc1ccc(F)cc1)c1cc2ccccc2o1	–	–	76	86	–	86	80	82	97	86	64
O=C(Nc1ccc2c(c1)CCC2)Nc1ccc(F)cc1F	–	–	–	–	–	70	–	–	–	–	–
COc1cc(OC)cc(-c2nnc(SCc3ccc(C(=O)O)cc3)o2)c1	–	–	–	–	–	–	·	·	·	·	·
CCOc1ccc(CNC2CCCc3ccccc32)cc1 (centres undefined)	–	–	–	–	–	–	·	·	·	·	·
COCCN1C(=O)/C(=C/c2ccc(N3CCCC3)cc2C)SC1=S	–	–	–	–	–	–	·	·	·	·	·
Cc1cc(C)n2nc(C(=O)N/N=C/C=C/c3ccccc3)nc2n1	–	–	–	–	–	–	·	·	·	·	·
Cc1nc2ccc(C(=O)N/N=C/c3cc([N+](=O)[O-])ccc3O)cc2[nH]1	–	–	–	–	–	–	·	·	·	·	·
O=C(COC(=O)c1ccc(CO)cc1)Nc1ccc(OC(F)F)cc1	–	–	–	–	–	–	·	·	·	·	·
CCCCn1c(N)c(N(CCOC)C(=O)c2cnc(C)cn2)c(=O)[nH]c1=O	–	–	–	–	–	–	·	·	·	·	·
COc1ccc(/C=N/N2CCN(c3ccccc3)CC2)cc1Br	–	–	–	–	–	58.2	–	–	–	–	–
COc1ccc(NC(=O)Nc2ccccc2SC)c(OC)c1	–	–	–	–	–	–	·	·	·	·	·
O=C(Nc1ccc(OCc2ccccc2)cc1)c1ccccc1	–	–	–	–	–	67	–	–	–	–	–
CCc1ccc2oc(-c3ccc(OC)cc3)cc(=Nc3cccc(C(=O)O)c3)c2c1	–	–	86	–	–	97	83	85	95	79	63
O=C(O)c1ccc(-n2cc(C(=O)c3ccccc3O)cn2)cc1	–	–	77.9	84.2	–	78.0	80.9	78.6	93.2	91.3	85.0
c1coc(-c2cnc3ccccc3n2)c1	·	–	·	·	·	·	·	·	·	·	·
Cc1ccc(Nc2nc(-c3ccccc3)cs2)nc1	–	–	91.1	–	–	88.8	84.6	96.6	102.5	84.0	71.9
O=C(NCCCN1CCOCC1)c1ccccc1	–	–	–	–	–	–	·	·	·	·	·
N#CCCN(C(=O)COC(=O)CCc1nc2ccccc2c(=O)[nH]1)c1ccccc1F	–	–	–	–	–	–	·	·	·	·	·
Cc1ccc(S(=O)(=O)NCc2ccccc2)cc1C(=O)NCCc1ccc(S(N)(=O)=O)cc1	–	–	–	–	–	–	·	·	·	·	·
CCOc1cccc(C(=O)NC(=S)Nc2ccc3c(c2)OCCO3)c1	–	–	–	–	–	–	·	·	·	·	·
SMILES	Apaf-1 inh	SENP8 block-1	SENP8 block-2	SENP6 inh	UBC13 polyUb	SENP7 inh	SENP8 confirm	SENP6 conf	SENP7 conf	Casp3 select	SENP luc ctr
O=c1[nH]c(-c2ccccn2)cc2ccccc12	–	–	–	–	–	–	·	·	·	·	·
CC(=O)c1ccc(N2CCN(C(=O)CCS(=O)(=O)c3ccc4c(c3)CCN4C(C)=O)CC2)cc1	–	–	–	–	–	–	·	·	·	·	·
CCN(CC)C(=O)[C@H]1C[C@H](CC(=O)NCCCN(C)C)C(=O)N2CCc3c([nH]c4ccc(Cl)cc34)[C@]12C	–	–	·	·	·	–	·	·	·	·	·
NC(=O)c1ccccc1NC(=O)/C=C/c1cccc(Cl)c1	–	–	–	–	–	–	·	·	·	·	·
Clc1ccc(/C=N/NC2=Nc3cccc4cccc2c34)cc1	–	–	–	–	–	–	·	·	·	·	·
CCOC(=O)C1CCN(C(=O)/C=C/c2ccc(S(=O)(=O)N3CCOCC3)cc2)CC1	–	–	–	–	–	–	·	·	·	·	·
O=C(NCc1ccco1)c1cc2ccc(O)cc2oc1=O	–	–	95	98	–	96	99	100	103	99	99
CC(C)(C)NCCCCOc1ccccc1F	–	–	–	–	–	84.2	–	–	–	–	–
CN(C(=O)COC(=O)c1cc(S(=O)(=O)N2CCOCC2)ccc1Cl)C1CCS(=O)(=O)C1 (centres undefined)	–	–	–	–	–	–	·	·	·	·	·
O=S1(=O)N=C(Nc2nc3c(s2)CCCC3)c2ccccc21	–	–	77	86	–	76	83	78	94	86	52
O=C(/C=C\Nc1ccccn1)c1ccccc1	–	–	90	95	–	97	96	96	102	97	94
COc1ccc(S(=O)(=O)N2CCN(c3ccccn3)CC2)cc1[N+](=O)[O-]	–	–	–	85	–	–	–	–	–	–	–
CC1=CN2C(=N)/C(=C/c3ccco3)C(=O)N=C2S1	–	–	–	52	–	–	–	–	71	74	–
CC(C)(C)C(=O)Nc1ccc(N=Nc2ccccc2)cc1	–	–	–	–	–	64	–	61	91	59	–
COc1ccc(-c2cn3nc(C)c(C)nc3n2)cc1OC	–	–	–	–	–	–	·	·	·	·	·

Source: PubChem
